This is an account of results in ChEMBL document CHEMBL1153793, “New pyridone, thioxopyridine, pyrazolopyridine and pyridine derivatives that modulate inflammatory mediators in stimulated RAW 264.7 murine macrophage” (Eur J Med Chem, 2009).

pIC50: −log10 of the molar value. The source made the active and inactive calls. The rule behind the calls is not given here.

Experiment [1] relates to RAW264.7. The experiment in a line: Effect on inflammatory mediators in LPS-stimulated mouse RAW264.7 cells assessed as COX-2 accumulation at 20 uM after 24 hrs by dot immunoblotting. Type of experiment: functional. In outline: (§1)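 Cells treated 24 h with 20 µM compound, with or without LPS (1 µg/ml). 20 µg soluble lysate protein dot-blotted onto nitrocellulose and probed with rabbit anti-mouse COX-2 or 5-LO, HRP anti-rabbit secondary and OPD colour. Intensity normalised to β-actin dots; four repeats.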

The subject of experiment [2] is RAW264.7. Description: Effect on inflammatory mediators in LPS-stimulated mouse RAW264.7 cells assessed as TNF-alpha accumulation at 20 uM after 24 hrs by ELISA. Type of experiment: functional. In outline: (§2)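 RAW 264.7 given 20 µM compound for 24 h, alone or together with LPS at 1 µg/ml. TNF-α and PGE2 in harvested supernatants quantified with commercial ELISA kits per manufacturer; four repeats, means reported.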

Experiment [3] concerns RAW264.7. The experiment in a line: Effect on inflammatory mediators in mouse RAW264.7 cells assessed as nitrite accumulation at 20 uM after 24 hrs by Griess assay. Type of experiment: functional. Summed up: (§3)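 Cells in phenol red-free RPMI-1640 with 10% FBS treated 24 h with 20 µM compound, with or without LPS (1 µg/ml). Supernatant mixed 1:1 with Griess reagent for 10 min, A550 read against a sodium nitrite standard curve, then normalised to BCA protein.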
In general terms: Nitrite, measured by Griess reagent, commonly stands in for NO production.

In experiment [4] the test system is RAW264.7. Description: Effect on inflammatory mediators in LPS-stimulated mouse RAW264.7 cells assessed as nitrite accumulation at 20 uM after 24 hrs by Griess assay. Type of experiment: functional. Summed up:
as §3

Experiment [5] relates to RAW264.7. Description: Effect on inflammatory mediators in mouse RAW264.7 cells assessed as 5-LO accumulation at 20 uM after 24 hrs by dot immunoblotting. Type of experiment: functional. In outline:
as §1

The nature of experiment [6]: Antioxidant activity assessed as superoxide radical scavenging activity. It counts as functional. Summed up:
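Non-cellular assay; superoxide generated by oxidation of 50 µM hypoxanthine with 12 mU xanthine oxidase. Scavenging followed as the rate of nitroblue tetrazolium reduction to formazan. SC50 taken from dose-dependent curves of serial dilutions; superoxide dismutase as standard inhibitor.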

Experiment [7] relates to RAW264.7. Description: Effect on inflammatory mediators in LPS-stimulated mouse RAW264.7 cells assessed as 5-LO accumulation at 20 uM after 24 hrs by dot immunoblotting. Type of experiment: functional. Summed up:
as §1

For experiment [8], the system named is RAW264.7. The experiment in a line: Cytotoxicity against mouse RAW264.7 cells assessed as cell viability after 24 hrs by MTT assay. Type of experiment: cell-based. The settings on record: RAW264.7, 24 h, in the assay text read “MTT assay” for “ultra gel clot assay”. In outline: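 RAW 264.7 macrophages (5×10^4 cells/well) exposed 24 h at 37 °C to a range of compound concentrations, then read by MTT reduction to formazan, solubilised in acidic isopropanol. Viability expressed as mean % of untreated cells (n = 4); 1000 U/ml M-CSF as positive control. IC50 derived.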
On the technique in general: Tetrazolium assays rely on reduction of a dye to a coloured formazan, in cell work by metabolically active cells.

A short description of experiment [9]: Peroxyl radical scavenging activity assessed as trolox equivalents at 1 uM by ORAC assay. In outline: (§4)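 β-Phycoerythrin fluorescence decay followed kinetically for 2 h at 37 °C with 1 µM compound, against peroxyl and hydroxyl radicals. One ORAC unit = net protection given by 1.0 µM Trolox.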
The test system of experiment [10] is RAW264.7. The experiment in a line: Effect on inflammatory mediators in mouse RAW264.7 cells assessed as PGE2 accumulation at 20 uM after 24 hrs by ELISA. Type of experiment: functional. In outline: as §2
(ELISA stands for enzyme-linked immunosorbent assay.)

Experiment [11] relates to RAW264.7. The experiment in a line: Effect on inflammatory mediators in LPS-stimulated mouse RAW264.7 cells assessed as PGE2 accumulation at 20 uM after 24 hrs by ELISA. It counts as functional. In outline: as §2
Experiment [12] deals with RAW264.7. Description: Effect on inflammatory mediators in mouse RAW264.7 cells assessed as TNF-alpha accumulation at 20 uM after 24 hrs by ELISA. Type of experiment: functional. In outline:
as §2

Experiment [13] deals with RAW264.7. The experiment in a line: Effect on inflammatory mediators in mouse RAW264.7 cells assessed as COX-2 accumulation at 20 uM after 24 hrs by dot immunoblotting. It counts as functional. In outline: as §1
A short description of experiment [14]: Hydroxyl radical scavenging activity assessed as trolox equivalents at 1 uM by ORAC assay. It counts as functional. In outline:
as §4

Experiment [15] has as its system RAW264.7. The experiment in a line: Induction of phagocytosis in mouse RAW264.7 cells assessed as phagocytic activity against FITC-zymosan after 1 hr by fluorimetry. Type of experiment: functional, cell-based. Summed up: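 Cells at 1×10^5/well in phenol red-free RPMI-1640 rested 24 h, then given compound for 1 h. FITC-zymosan added for a further 1 h; cells washed three times and lysed with Triton X-100. Fluorescence read at 485/530 nm and expressed relative to untreated cells (100%).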

Experiment [16] deals with RAW264.7. Description: Effect on mouse RAW264.7 cell function assessed as FITC-LPS binding to macrophage after 15 mins by fluorimetry. It counts as functional, cell-based. In outline: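 5×10^5 RAW 264.7 cells pre-incubated 15 min at 37 °C with compound in RPMI-1640 plus 10% FBS as the CD14/LBP source. FITC-LPS (200 ng/ml) then added for 1 h. After PBS wash, fluorescence read at ex 485/em 530 nm and median fluorescence intensity reported.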

Take `N#Cc1c(-c2c[nH]c3ccccc23)cc(-c2ccc3c(c2)CCCC3)[nH]c1=S`: the Activity in experiment [1] is given as 59.8%; in experiment [2], 4925.35 pg; in experiment [3], 15.5 nmol; in experiment [4], 480.05 nmol; in [5], 23.8%; in experiment [7], 69.4%. Moreover, the Activity in experiment [9] worked out at 6.13; in experiment [10], 49.82 pg; in experiment [11] it was 3005.3 pg; in experiment [12], 75.4 pg; in [13] it was 28.1%; in [14] it was 4.2. Also, the SC50 in experiment [6] was determined as 4.22 µg/mL. The pIC50 (commonly −log10 of the IC50, conventionally taken in molar units) in [8] is below 4.00.

Consider `CC(C)c1ccc(-c2cc(-c3ccc4c(c3)CCCC4)[nH]c(=O)c2C#N)cc1`, for which the result in experiment [15] and in experiment [16] was Active. The Activity in experiment [1] is 42.7%; in experiment [2] it was 1255.6 pg; in experiment [3], 8.51 nmol; in experiment [4] it was 32.55 nmol; in experiment [5], 20.3%; in [7] it was 25.1%. The Activity is 0.75 in experiment [9]; 40.13 pg in [10]; 2105.3 pg in [11]; 91.67 pg in [12]; 21.4% in experiment [13]; 0.92 in [14]. In addition, the SC50 in [6] worked out at 85.4 µg/mL. The pIC50 in experiment [8] was below 4.00.

As for `COc1ccc(-c2cc(-c3ccc4c(c3)CCCC4)nc(OCC(=O)NN)c2C#N)cc1OC`, the Activity in [1] was determined as 71.3%; in experiment [2], 4924.22 pg; in experiment [3] it was 1.34 nmol; in experiment [4] it was 78.54 nmol; in experiment [5] it was 13.8%; in experiment [7], 83.2%. Moreover, the Activity came to 5.12 in [9]; 25.6 pg in [10]; 3111.94 pg in experiment [11]; 124.68 pg in experiment [12]; 10.2% in [13]; 5.84 in [14]. Besides, the SC50 in experiment [6] was 8.67 µg/mL. In addition, the pIC50 in experiment [8] is 5.51.

Turning to `CC(C)c1ccc(-c2cc(-c3ccc4c(c3)CCCC4)[nH]c(=S)c2C#N)cc1`, the result in experiment [15] and in [16] was Active. In addition, the Activity in [1] was found to be 36.7%; in [2], 1458.16 pg; in experiment [3], 12.66 nmol; in experiment [4] it was 25.58 nmol; in experiment [5] it was 14.2%; in experiment [7], 31.6%. The Activity in experiment [9] turned out to be 4.32; in experiment [10] it was 41.84 pg; in [11], 1843.42 pg; in [12], 101.5 pg; in experiment [13], 18.2%; in experiment [14] it was 5.41. Besides, the SC50 in experiment [6] turned out to be 10.2 µg/mL. In [8], the pIC50 is below 4.00.

Take `COc1ccc(-c2cc(-c3ccc4c(c3)CCCC4)nc3[nH]nc(N)c23)cc1OC`: the Activity in [1] was found to be 63.7%; in [2], 4185.85 pg; in experiment [3] it was 10.53 nmol; in [4] it was 145.67 nmol; in experiment [5] it was 24%; in [7], 81.8%. The Activity worked out at 1.92 in experiment [9]; 28.6 pg in experiment [10]; 3415.23 pg in experiment [11]; 94.88 pg in experiment [12]; 15.7% in experiment [13]; 5.85 in experiment [14]. In addition, the SC50 in experiment [6] is above 100 µg/mL. Further, in experiment [8], the pIC50 was below 4.30.

In the case of `COc1ccc(-c2cc(-c3ccc4c(c3)CCCC4)[nH]c(=O)c2C#N)cc1OC`, the Activity is listed as 76.3% in experiment [1]; 3860.25 pg in experiment [2]; 14.8 nmol in experiment [3]; 355.78 nmol in experiment [4]; 15.8% in [5]; 92.1% in experiment [7]. In addition, the Activity in [9] amounted to 0.41; in experiment [10] it was 30.35 pg; in experiment [11], 3120.45 pg; in [12], 69.56 pg; in [13], 14.6%; in experiment [14] it was 0.54. For the same compound, the SC50 in experiment [6] is above 100 µg/mL. The pIC50 in [8] was below 4.00.

With `CC(C)c1ccc(-c2cc(-c3ccc4c(c3)CCCC4)nc3[nH]nc(N)c23)cc1`, the outcome in [15] and in experiment [16] was Active. Also, the Activity in experiment [2] came out at 1925.78 pg; in experiment [3], 5.62 nmol; in [4], 62.42 nmol; in experiment [9], 2.45; in experiment [10], 32.21 pg; in experiment [11], 2974.23 pg. Further, the Activity amounted to 105.6 pg in experiment [12] and 2.28 in [14]. Further, the SC50 in experiment [6] came out at 21.9 µg/mL. In addition, the pIC50 in experiment [8] is below 4.30.

On to `COc1ccc(-c2cc(-c3ccc4c(c3)CCCC4)nc(OCC(=O)NCc3ccccc3)c2C#N)cc1OC`, for which the result in experiment [15] and in [16] was inactive. Moreover, the Activity was 73.3% in experiment [1]; 854.16 pg in experiment [2]; 26.65 nmol in experiment [3]; 155.25 nmol in experiment [4]; 18.9% in experiment [5]; 77.4% in experiment [7]. Besides, the Activity was 3.56 in experiment [9]; 53.1 pg in experiment [10]; 2018.96 pg in experiment [11]; 116.8 pg in experiment [12]; 23.7% in experiment [13]; 2.31 in experiment [14]. Also, the SC50 in [6] was determined as 19.9 µg/mL.

Regarding `N#Cc1c(-c2c[nH]c3ccccc23)cc(-c2ccc3c(c2)CCCC3)[nH]c1=O`, in [15], the outcome was Active. For the same compound, the Activity worked out at 82.4% in [1]; 5100.15 pg in experiment [2]; 16.25 nmol in [3]; 505.75 nmol in experiment [4]; 23.5% in [5]; 82.3% in experiment [7]. The Activity in experiment [9] stood at 0.35; in experiment [10], 32.63 pg; in experiment [11] it was 3210.3 pg; in experiment [12] it was 88.44 pg; in experiment [13] it was 16.3%; in experiment [14], 0.21. In addition, the SC50 in experiment [6] came to 78.5 µg/mL. Besides, in experiment [8], the pIC50 is below 4.00.

Turning to `CC(C)c1ccc(-c2cc(-c3ccc4c(c3)CCCC4)nc(NCc3ccccc3)c2C#N)cc1`, the Activity in experiment [1] was 97.3%; in [2], 6325.08 pg; in [3], 614.63 nmol; in [4], 922.5 nmol; in experiment [5], 29.8%; in experiment [7], 88.7%. For the same compound, the Activity is 1.34 in [9]; 48.3 pg in experiment [10]; 3222.55 pg in [11]; 1890.16 pg in experiment [12]; 53.2% in experiment [13]; 1.01 in [14]. In experiment [16], the result was inactive. Moreover, the SC50 in [6] came to 77.6 µg/mL. Further, in experiment [8], the pIC50 was below 4.30.
